Screening results (PubChem)
esBAF inh: inhibitors of esBAF chromatin remodeling in mouse ES cells. Bmi1-luciferase knock-in reporter, 24 h; 100% = twice the neutral-well signal. reporter increase, % at 12.5 µM. actives 2% (n = 350,000). AID 602393; in the data active = activation above about 40%; inconclusive = no clear call, values can overlap the other calls;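 also: a rise in the Bmi1 reporter signal indicates esBAF inhibition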
NSD2 HMT inh: NSD2 (human) methyltransferase inhibition; O96028; NSD2 peptide methylation, AlphaScreen, 120 min; inhibition, % at 12.5 µM; actives 0.54% (n = 310,000); in the data active = inhibition above about 50%
MITF TRPM1 HTS: increases MITF-driven TRPM1 promoter luciferase signal. SK-MEL-5 TRPM1-promoter luciferase, 24 h; % of positive control, neutral wells = 0. activation, % at 12.5 µM. actives 0.75% (n = 300,000). AID 588334;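 active = mean activation of at least 80% with every replicate also reaching 80%; inconclusive = mean reaches 80% but some replicate falls short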
Xi reactivation: activators of X-chromosome reactivation in mouse fibroblasts; XiGFP mouse fibroblasts, % GFP-positive cells imaging, 3 d; cells co-treated with 5-aza-dC sensitizer; scaled so ellipticine positive control = 100%; activation, % at 7.58 µM; actives 0.055% (n = 360,000); AID 743238;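 active = mean normalized replicate activation at least 10% and every replicate at or above 10%; inconclusive = only one of the two criteria met; inactive = mean below 10% and not all replicates reach 10%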
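material = 68-5-11 XiGFP fibroblast line | medium = DMEM plus 5-aza-dC sensitizer | schedule = 3 days compound exposure | benchmarks = positive control ellipticine, 6 µM final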
CASP6 VEID inh: inhibitors of human caspase-6; purified caspase-6, Z-VEID-R110 cleavage fluorescence; P55212; inhibition, % at 12.5 µM; actives 0.53% (n = 350,000);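 active = mean inhibition across replicates at least about 35%, with every replicate also reaching that limit, limit read from the data; inconclusive = only one of the two criteria met; inactive = neither criterion met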
Wnt act: activates Wnt/beta-catenin signaling in a reporter cell assay; activator, plate reader; activation, % at 9.35 µM; AID 743398; actives 1.2% (n = 300,000); in the data active = activation above about 30%, passing the limit was not always enough; inconclusive = no clear call, values can overlap the other calls
Alpha artifact: counter-screen for NSD2 inhibitors: AlphaScreen artifacts. shares compounds with NSD2 HMT inh. AlphaScreen artifact counterscreen, preloaded methylated H4 peptide. AC35, µM (series often up to 10 µM). actives 9.4% (n = 1,500). AID 1053174; call rule not given here
Numbers stand for hits; 0 = inactive; ? = inconclusive; - = no result given; + = active, no number. Most compounds without a hit are left out; they make up all but 3% or so of the library.

SMILES	esBAF inh	NSD2 HMT inh	MITF TRPM1 HTS	Xi reactivation	CASP6 VEID inh	Wnt act	Alpha artifact
C[C@@H]1CN([C@H](C)CO)C(=O)Cc2cc(NC(=O)Cc3cn(C)c4ccccc34)ccc2O[C@H]1CN(C)Cc1ccc(C(F)(F)F)cc1	0	-	-	0	0	-	-
N#CCn1nnc(-c2ccc3c(c2)OCO3)n1	0	0	-	-	-	0	-
O=C(C1CC1)N1CCc2[nH]c3ccccc3c2C1	0	100	-	-	-	0	0
CCOc1ccc(N)cc1OC	0	56	0	0	0	0	0
COc1ccc(CCC(=O)NCCOc2ccccc2Cl)cc1	-	124	-	0	0	0	0
Cc1cc(-c2ccc(C)c(S(=O)(=O)N3CCN(c4ccccn4)CC3)c2)on1	0	131	0	0	0	0	0
CCCSc1nc2c(cnn2-c2ccccc2)c(=O)[nH]1	0	-	0	0	0	0	-
O=C(Nc1ccc(N2CCN(c3ccc(O)cc3)CC2)cc1)Oc1ccccc1	0	0	0	-	0	0	-
COc1cccc(NC(=O)N[C@H]2CC[C@@H](CC(=O)N3CCCCC3)O[C@@H]2CO)c1	0	-	-	0	0	-	-
Cc1ccc(S(=O)(=O)N[C@@H]2C=C[C@H](CC(=O)N3CCc4ccccc4C3)O[C@@H]2CO)cc1	0	-	-	0	0	-	-
Cc1[nH]n(-c2ccccc2)c(=O)c1C(c1ccc(C(=O)O)cc1)c1c(C)[nH]n(-c2ccccc2)c1=O	-	57.3	0	0	0	0	0
COc1ccc(S(=O)(=O)N(C)C[C@@H]2Oc3ccc(NS(C)(=O)=O)cc3CC(=O)N([C@H](C)CO)C[C@H]2C)cc1	0	-	-	0	0	-	-
C/C(C=Nn1c(-c2ccc(F)cc2)n[nH]c1=S)=C/c1ccco1	-	61.1	-	-	-	-	0
CC=Cc1ccc2n(c1=O)C[C@@H]1[C@@H](CO)[C@H](C(=O)NCC3CC3)N(CC3CCOCC3)[C@H]21 (mixture of isomers)	0	-	-	0	0	-	-
Cc1ccc(O)c(NC(=O)c2cc3nc4c(c(C(F)(F)F)n3n2)CCc2ccccc2-4)c1	0	69.8	0	-	-	-	0
C[C@H]1CN([C@@H](C)CO)C(=O)Cc2cc(NC(=O)Nc3ccccc3)ccc2O[C@@H]1CN(C)S(=O)(=O)c1ccc(F)cc1	0	-	-	0	0	-	-
Oc1cccc(/C=N/NC(=S)Nc2cccnc2)c1O	-	79	0	0	-	-	0
O=C(Nc1scc(-c2ccccc2)c1C(=O)O)c1ccco1	0	0	0	-	-	0	-
COc1ccc(NC(=S)Nc2ccc3nsnc3c2)cc1	-	136.6	0	0	-	0	0
COc1ccc2c(c1)Cc1sc(NC(=O)c3ccccc3)nc1-2	-	128	0	-	-	51	0
COc1ccc(C(=O)c2nccc3cc(OC)c(OC)cc23)cc1OC	0	90	0	-	-	-	0
COc1ccccc1OCCOc1ccc(/C=C2\C(=N)N3N=C(S(C)(=O)=O)SC3=NC2=O)cc1	0	71	0	?	0	0	0
COc1ccc(-n2nnnc2-c2cnc(N3CCCC3)nc2C(F)(F)F)cc1	0	51.9	-	-	-	-	0
CCn1c(SC(=O)NC2CCCCC2)nnc1-c1cccs1	0	59.3	0	-	-	-	0
CCC(CC)c1nnc(NC(=O)CCS(=O)(=O)Cc2ccccc2)s1	0	61	0	0	0	0	0
SMILES	esBAF inh	NSD2 HMT inh	MITF TRPM1 HTS	Xi reactivation	CASP6 VEID inh	Wnt act	Alpha artifact
COc1ccc(-c2noc(-c3ccccc3F)n2)cc1	0	-	0	0	0	0	-
C=CCNc1oc(-c2ccc(OCC)cc2)nc1C#N	0	0	0	-	0	0	-
Cc1ccccc1NC(=O)CN1CCC(C(=O)c2ccc3c(c2)OCCO3)CC1	0	56.5	0	0	0	0	0
CCCCC(=O)OCc1cn(-c2ccc(Cl)cc2)nn1	0	120.8	0	-	-	-	0
O=C1NC(=S)S/C1=C\c1cc2ccccc2nc1N1CCCCC1	-	83.3	-	0	0	0	0
CCOc1ccc(NC(=S)Nc2ccc3nsnc3c2)cc1	-	135.5	0	0	-	-	0
O=C(NNc1cc(N2CCOCC2)nc(N2CCOCC2)n1)c1ccc([N+](=O)[O-])cc1	0	128.7	0	0	0	0	0
O=c1c2ccccc2nc(/C=C/c2ccc(Br)cc2)n1CCO	-	0	-	0	0	0	-
Cc1ccc2nc(-c3cccc(Cl)c3)c(Cc3ccsc3)n2c1	-	-	-	0	0	0	-
COCC(=O)Nc1ccc2c(c1)[C@H]1C[C@H](CC(=O)N3CCCCC3)O[C@@H](CO)[C@H]1O2	0	-	-	0	-	-	-
Cc1nc(-[n+]2nc(-c3ccncc3)nn2-c2ccccc2)sc1C	-	69.0	-	0	0	0	2.13µM
CNCCCOc1ccc2c(c1)CCC2	0	61.1	0	0	0	0	0
CC(=O)N(/N=C1\Sc2ccccc2C1=O)c1ccccc1C	0	56.3	0	-	-	-	0
Cc1ccc(C)c(-c2nnc(NC(=O)CCS(=O)(=O)c3ccccc3)o2)c1	-	0	0	0	0	0	-
C[C@@H]1COCc2cn(nn2)CC[C@H](Cc2ccccc2)C(=O)N1	-	-	-	0	-	-	-
COc1ccc(-c2cnc3c(c2)C(=O)N([C@H](C)CO)C[C@H](C)[C@H](CN(C)S(=O)(=O)c2cccc(OC)c2)O3)cc1	0	-	-	0	-	-	-
CC(C)CC(=O)N1CCC(O)(CS(=O)(=O)Cc2ccccc2Cl)CC1	0	103	0	-	-	0	0
O=C(O)c1cccc2cc(-c3ccccc3)oc(=O)c12	0	0	-	0	0	0	-
NC(=O)C1Cc2ccccc2CN1S(=O)(=O)c1ccc(Cl)s1 (configuration not stated)	0	88.7	0	0	0	0	0
CC1(C)Cc2cccc(OCC(=O)O)c2O1	0	53.7	0	-	-	-	0
Cc1ccccc1C(=O)NC1CCCCCCC1	0	0	0	0	0	0	-
CC(=O)N(C)C[C@@H]1Oc2ncc(C#Cc3cccnc3)cc2C(=O)N([C@@H](C)CO)C[C@@H]1C	-	-	-	0	0	-	-
O=C(C[C@H]1CC[C@@H]2[C@H](COC[C@H](O)CN2C(=O)c2ccccn2)O1)N1CCN(c2ccccc2)CC1	0	-	-	0	0	-	-
CCOc1ccc2nc(SCC(=O)NCc3ccco3)sc2c1	0	129	0	-	-	0	0
COC(=O)c1ccc2c(c1)N(C)CCS2	0	-	0	0	0	0	-
CCOc1nc2c(c(C)nn2-c2ccccc2)c(C)c1CCC(=O)N1CCN(c2ccccn2)CC1	-	0	-	-	-	-	-
COC(=O)c1ccc2nc(-c3cccc(Cl)c3)c(Cc3ccccc3OC)n2c1	0	-	-	0	0	0	-
COc1ccc2c3c(n(C)c2c1)[C@@H](CO)N(C(=O)Nc1ccc(F)cc1)CC31CCN(S(=O)(=O)c2cccs2)CC1	-	-	-	0	0	-	-
CC1=Nc2cccc3cccc(c23)N1C	-	+	0	0	-	0	0
COc1ccc(S(=O)(=O)Nc2ccc3c(c2)CC(=O)N([C@@H](C)CO)C[C@H](C)[C@H](CN(C)Cc2ccc4c(c2)OCO4)O3)cc1	0	-	-	0	0	-	-
